From paper PMC7442691 (Nature chemical biology, 2020) come the findings set out here.

The structures appear in SMILES notation.

The target in one assay is Pin1 (Homo sapiens, UniProt Q13526). Nature of the assay: Cellular target engagement, live cell competition with BJP-DTB. Format: cell-based. Conditions: PATU-8988T cells, 5 h treatment. Put shortly: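 PATU-8988T, PC3 or MDA-MB-468 cells (2.5 million per 10 cm plate) were dosed next day with test compound, either as a concentration series for 5 h or at 5 μM over time. Cells were PBS-washed, scraped and lysed (HEPES pH 7.4, NP-40, TCEP, protease inhibitors). Lysate (500 μg protein) took desthiobiotin-tagged probe at 4°C, then streptavidin agarose for 1 h at 4°C. Washed beads were boiled in LDS for immunoblotting.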

Assay [1] concerns PATU-8988T C1 (Pin1 WT) and C2 (Pin1 KO). In words: Cell viability, dose series in 2D monolayer, C1 vs C2. In kind it is cell-based, human. The conditions noted are these: juglone 4 days, KPT-6566 3 days.
The subject of a further assay is FKBP12^F36V-Pin1. In words: dTAG degradation of FKBP12F36V-Pin1 by immunoblot. Conditions: for rescue of dTAG-13 degradation by pretreatment: 2 h pretreatment, then 5 h dTAG-13 500 nM. In kind it is cell-based, human.
The test system of assay [2] is PATU-8988T cells (parental, C1, C2 and transduced C2). Nature of the assay: Cell viability, growth over time in 2D-adherent monolayer. Format: cell-based, human. Put shortly:
(§1)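 Cells seeded at 100 per well in 96-well plates, one plate per time point, and dosed the day after plating with DMSO, test compound or dTAG-13 at 37°C, 5% CO2. Medium and compound were renewed every 48 h, with Dox 100 ng/mL added for inducible C2 cells. CellTiter-Glo luminescence was normalised to a Day 0 plate read before dosing. At least n = 3 biological replicates.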

The subject of assay [3] is phospho-CDK1 Tyr15, c-Myc, β-Catenin, NFkB p65. In words: Inhibitor effects on Pin1 downstream signaling. The conditions noted are these: C2 + FKBP12F36V-Pin1 cells, 5 h. In kind it is cell-based, human. Put shortly:
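Cells seeded at 100,000 per 6-well well, treated next day with DMSO, test compound, dTAG-13 or Dox, then lysed in RIPA with protease/phosphatase inhibitors for western blotting. For fractionation, 2 million cells per 10 cm plate were treated 5.5 h, trypsinised and split by nuclear/cytoplasmic extraction kit. For Wnt3a arms, cells had 4 h compound, then Wnt3a (50 ng/mL) for 4 more hours.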

Assay [4] has as its system PATU-8988T FKBP12^F36V-KRAS^G12V; KRAS^−/− clone. Nature of the assay: Viability with FKBP12F36V-KRASG12V degradation, 4 days. The conditions noted are these: 4-day treatment; dTAG-13 100 nM, BJP-06-005-3 5 μM. In kind it is cell-based, human. Put shortly:
as §1

The mark [5] stands for this setting: C2 + FKBP12F36V-Pin1 cells, 5 h.

Sequence of Pin1 (Q13526 whole entry): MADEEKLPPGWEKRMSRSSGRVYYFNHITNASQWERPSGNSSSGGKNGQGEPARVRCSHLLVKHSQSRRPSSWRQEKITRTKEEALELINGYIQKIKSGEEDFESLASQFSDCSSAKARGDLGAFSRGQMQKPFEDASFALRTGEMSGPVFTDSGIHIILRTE

For the molecule `CC(C)(C)c1ccc(S(=O)(=O)N=C2C=C(SCC(=O)O)C(=O)c3ccccc32)cc1` [KPT-6566], on Pin1, the “competition with BJP-DTB for cellular Pin1” value is “unable to validate that KPT-6566 engages cellular Pin1”. Also, in assay [1], the “anti-proliferative effects, C1 versus C2” value was “identical anti-proliferative effects in C1 and C2”.
As for `NS(=O)(=O)OC[C@@H]1C[C@@H](n2ccc3c(N[C@H]4CCc5ccccc54)ncnc32)C[C@@H]1O` [MLN4924], in the assay on FKBP12^F36V-Pin1, the “rescue of dTAG-13 degradation by pretreatment” value is “degradation was rescued upon pretreatment”.
As to `CC(C)C[C@H](NC(=O)[C@H](CCc1ccccc1)NC(=O)CN1CCOCC1)C(=O)N[C@@H](Cc1ccccc1)C(=O)N[C@@H](CC(C)C)C(=O)[C@@]1(C)CO1` [carfilzomib], the “rescue of dTAG-13 degradation by pretreatment” value with FKBP12^F36V-Pin1 is listed as “degradation was rescued upon pretreatment”.
On to `CC[C@H](C(=O)N1CCCC[C@H]1C(=O)O[C@H](CCc1ccc(OC)c(OC)c1)c1ccccc1OCC(=O)NCCCCCCOc1cccc2c1C(=O)N(C1CCC(=O)NC1=O)C2=O)c1cc(OC)c(OC)c(OC)c1` (stereo partly drawn) [dTAG-13], for which, in assay [2] (C2 + FKBP12F36V-Pin1, 2.5 μM), the cell proliferation entry is listed as “not at 2.5 μM”. The cell proliferation entry in assay [2] (C2 + FKBP12F36V-Pin1, 100 or 500 nM) is given as “diminished cell proliferation after 6–8 days”. In the assay with FKBP12^F36V-Pin1 (500 nM dTAG-13), this molecule returned a time to degradation of 2 to 4 h. Besides, in the assay with FKBP12^F36V-Pin1 (setting [5]), the “concentration at which hook effect apparent” value stood at 1 µM and the “concentration of maximal degradation” value fell in the range of 100 to 500 nM. The “phospho-CDK1 Tyr15” value in assay [3] is given as “also increased phospho-CDK1 Tyr15”. In addition, the cell viability entry in assay [4] was “modest viability effects”.
In the case of `O=C1C=CC(=O)c2c(O)cccc21` [juglone], the “anti-proliferative effects, C1 versus C2” value in assay [1] was “identical anti-proliferative effects in C1 and C2”.
